The list is not random: actives were taken first. Their share in the collection is about 2.1%.
miR122 inh: miR-122 inhibition in Huh7 cells; AID 602342; activation (reporter increase), % at 12.5 µM; hit rate 0.3% among 340,000; Huh7 miR-122 Renilla luciferase sensor, 48 h; neutral wells = 0, positive control = 100;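 active means mean replicate activation score at least 90 and every replicate individually at or above 90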;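 further: higher luciferase means less miR-122 activity so hits act as miR-122 inhibitors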
SR-BI HDL uptake: blocks mouse SR-BI lipid uptake from DiI-HDL. ldlA[mSR-BI] CHO cells, DiI-HDL uptake fluorescence, 3 h. inhibition, % at 12.5 µM. hit rate 0.96% among 320,000. AID 488896;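 active means mean replicate inhibition of at least 70% and a set share of replicates each scoring 70 or more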
Target sequence (Q61009 whole entry, looked up): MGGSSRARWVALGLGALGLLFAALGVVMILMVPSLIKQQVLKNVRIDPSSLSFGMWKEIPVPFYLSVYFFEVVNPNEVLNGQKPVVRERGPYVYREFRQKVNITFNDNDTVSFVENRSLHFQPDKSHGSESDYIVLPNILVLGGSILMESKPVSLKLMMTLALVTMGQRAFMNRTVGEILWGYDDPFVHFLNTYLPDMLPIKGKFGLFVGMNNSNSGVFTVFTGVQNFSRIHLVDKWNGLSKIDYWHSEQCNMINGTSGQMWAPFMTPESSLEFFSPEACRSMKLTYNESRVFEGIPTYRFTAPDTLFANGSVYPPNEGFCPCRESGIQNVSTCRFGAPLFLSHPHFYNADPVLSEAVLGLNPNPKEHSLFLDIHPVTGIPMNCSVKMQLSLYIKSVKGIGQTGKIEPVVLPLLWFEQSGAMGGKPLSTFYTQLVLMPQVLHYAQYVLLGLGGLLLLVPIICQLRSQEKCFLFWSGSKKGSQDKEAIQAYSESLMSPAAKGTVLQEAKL
ARNT-TACC3 inh: disrupts binding between human ARNT and TACC3 | Q9Y6A5 | AlphaScreen His-ARNT PAS-B/GST-TACC3 binding, luminescence; TACC3 fragment carries E629A point mutation | inhibition, % at 9.99 µM | hit rate 0.66% among 390,000;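 active means mean inhibition of replicates at least 50% and at least half of replicates each reaching 50%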
CAL PDZ FP-1: CAL PDZ (human) peptide binding inhibition. Q9HD26. purified CAL PDZ, TMR-peptide fluorescence polarization, 1 h. inhibition, % at 24.9 µM. hit rate 0.92% among 300,000. AID 602252;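 active means mean inhibition of at least 30% with at least half of replicates also reaching 30%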
SR-BI uptake up: enhances SR-BI lipid uptake from DiI-HDL; activation, % at 12.5 µM; CHO ldlA[mSR-BI] cells, DiI-HDL uptake fluorescence, 3 h; 100 = double the neutral-control signal; AID 504775; hit rate 0.096% among 320,000;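 active means mean replicate activation of at least 60% and every replicate at or above 60%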
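Material: SR-BI-overexpressing, LDLR-lacking CHO cells | Dosing: Single compound concentration, delivered by pin transfer | Probe or stimulus: Labelled HDL, 10 µg/mL | Signal: Bottom-read cell fluorescence after medium removal, ex 550/em 595 nm | Schedule: 3 h, 37 °C | Evaluation: HDL uptake via cellular fluorescence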
CAL PDZ FP-2: inhibitors of human CAL PDZ peptide binding. Q9HD26. purified CAL PDZ, TMR-peptide fluorescence polarization, 1 h. inhibition, % at 20 µM. hit rate 0.02% among 330,000. AID 504414;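 active means highest replicate inhibition of at least 40%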
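Material: tagged CAL PDZ protein CerCALP, purified; buffer or medium: sodium phosphate/NaCl buffer pH 7.4 with TCEP, IgG, Thesit; also added: fluorescent TMR peptide probe; schedule: 1 h incubation at room temperature before polarization reading; technique: fluorescence polarization from S- and P-plane intensities, G-factor corrected; control set: unlabelled peptide and DMSO controls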
Each line names hits and unclear results; the compound was inactive in the other large screens; [ ] = another dose, or the depositor's remark.

C[C@H](CO)N1C[C@H](C)[C@@H](CN(C)Cc2ccc(C(F)(F)F)cc2)Oc2ccc(N(C)C)cc2C1=O	miR122 inh 98[16.7 µM] (no result: SR-BI HDL uptake, ARNT-TACC3 inh, CAL PDZ FP-1, SR-BI uptake up, CAL PDZ FP-2)
O=C(C[C@@H]1CC[C@H](NC(=O)C2CCC2)[C@@H](CO)O1)NC1CCC1	none (no result: SR-BI HDL uptake, CAL PDZ FP-1, SR-BI uptake up, CAL PDZ FP-2)
CCCN1C[C@H](C)[C@H](OC)CN(C)C(=O)c2cc(NC(=O)c3cccc(F)c3)ccc2OC[C@@H]1C	none (no result: SR-BI HDL uptake, CAL PDZ FP-1, SR-BI uptake up, CAL PDZ FP-2)
Cn1c(=O)c2nc(-c3ccccc3)c(-c3ccccc3)nc2n(C)c1=O	CAL PDZ FP-1 66 (no result: miR122 inh)
COc1ccc(CN2C[C@@H](O)COC[C@H]3O[C@@H](CC(=O)NCCN4CCCC4)CC[C@@H]32)cc1	none (no result: SR-BI HDL uptake, CAL PDZ FP-1, SR-BI uptake up, CAL PDZ FP-2)
CCCN1C(=O)/C(=C\C=C2/C=CN(CC)c3ccccc32)SC1=S	SR-BI HDL uptake 146.1
COc1ccc(NC(=O)/C(C#N)=C\c2cc(C)n(-c3ccc(Oc4ccc([N+](=O)[O-])cn4)cc3)c2C)cc1	SR-BI HDL uptake 75 (no result: miR122 inh)
COCC(=O)Nc1ccc2nc3n(c(=O)c2c1)CCCCC3	none
CCCc1cc(=O)oc2cc(C)cc(OCC(=O)NCc3cccnc3)c12	CAL PDZ FP-1 40.9
CN(CC(=O)Nc1ccccc1Cl)C(=O)COC(=O)c1ccc([N+](=O)[O-])s1	ARNT-TACC3 inh 46
COc1cc(NC(=O)c2ccccc2F)ccc1NC(=O)c1ccccc1Cl	SR-BI HDL uptake 93 (no result: miR122 inh, ARNT-TACC3 inh)
CCC(=O)N(CC)c1nc(-c2ccc(OC)cc2)cs1	SR-BI HDL uptake 87 (no result: CAL PDZ FP-1)
CC(C)n1ncc2c(C(=O)Nc3cccc(S(=O)(=O)N(C)C)c3)cc(C3CC3)nc21	SR-BI HDL uptake 76
Nc1nc(Nc2cccc(Cl)c2)nc(NCCO)c1[N+](=O)[O-]	none (no result: CAL PDZ FP-1)
COc1ccc(S(=O)(=O)Nc2ccc3c(c2)C(=O)N([C@@H](C)CO)C[C@H](C)[C@@H](CN(C)S(C)(=O)=O)OCCCC[C@@H](C)O3)cc1	none (no result: SR-BI HDL uptake, CAL PDZ FP-1, SR-BI uptake up, CAL PDZ FP-2)
CCOC(=O)Cn1c2ccccc2c2nc(C)sc21	none (no result: miR122 inh)
CCOC(=O)c1sc(NC(=O)CSc2nc3c(cc2C#N)CCCCCC3)c(C#N)c1C	SR-BI HDL uptake 75
O=C(Nc1ccccc1NC(=O)c1ccc(F)cc1)c1ccc(F)cc1	none
COc1cc(OC)cc(C(=O)NC(=S)Nc2cc3oc4ccccc4c3cc2OC)c1	SR-BI HDL uptake 80.6
Cc1ccccc1NC(=S)NCc1ccc2c(c1)OCO2	none (no result: ARNT-TACC3 inh)
O=C(CCN1CCOCC1)NNC(=S)NC(=O)c1ccccc1	ARNT-TACC3 inh 48
Cc1cnc(NC(=O)c2ccc3c(c2)C(=O)N(Cc2ccco2)C3=O)s1	none
C[C@@H]1CN([C@H](C)CO)C(=O)c2cc(-c3ccccc3F)cnc2O[C@@H]1CN(C)C(=O)CN(C)C	none (no result: SR-BI HDL uptake, CAL PDZ FP-1, SR-BI uptake up, CAL PDZ FP-2)
O=c1[nH]c(C2CCN(S(=O)(=O)c3ccc4c(c3)OCCO4)CC2)nc2c1nnn2Cc1ccc(F)cc1	SR-BI uptake up 94 (no result: miR122 inh)
O=C(Nc1nc(-c2ccccc2)cs1)C1COc2ccccc2O1 (stereo not drawn)	none (no result: ARNT-TACC3 inh)
COc1ccc(NC(=O)C(=O)NCCN2CCN(C(=O)c3ccc(C(C)(C)C)cc3)CC2)cc1	SR-BI HDL uptake 77 (no result: CAL PDZ FP-1)
O=[N+]([O-])c1ccc(O)c(-c2nc(-c3ccccc3)c(-c3cccs3)[nH]2)c1	SR-BI HDL uptake 84
O=S(=O)(NCCc1ccncc1)c1cc(Br)ccc1F	miR122 inh 124 (no result: CAL PDZ FP-2)
Cc1noc(C)c1NC(=O)Nc1cccc2c1O[C@H](CN(C)S(=O)(=O)c1ccc(Cl)cc1)[C@H](C)CN([C@H](C)CO)C2=O	none (no result: SR-BI HDL uptake, CAL PDZ FP-1, SR-BI uptake up, CAL PDZ FP-2)
COc1ccccc1CNc1cccc(C)n1	none (no result: SR-BI HDL uptake, ARNT-TACC3 inh, CAL PDZ FP-1, SR-BI uptake up, CAL PDZ FP-2)
CC1=CC(C)C(CN(CCC[N+](C)(C)C)C(=O)Nc2ccccc2)C(C)C1 (stereo not drawn)	CAL PDZ FP-1 42 (no result: miR122 inh)
C[C@H]1CCCCO[C@H](CN(C)C(=O)c2ccccc2)[C@@H](C)CN([C@@H](C)CO)C(=O)c2cc(NC(=O)Nc3ccc4c(c3)OCO4)ccc2O1	none (no result: SR-BI HDL uptake, CAL PDZ FP-1, SR-BI uptake up, CAL PDZ FP-2)
O=C(NCc1ccc2c(c1)OCO2)c1ccccc1	none (no result: miR122 inh, SR-BI HDL uptake, SR-BI uptake up)
COc1cc2c(cc1OC)-c1cc(Nc3ccc(N(C)C)cc3)nc(=O)n1CC2	ARNT-TACC3 inh 45.0 (no result: miR122 inh, CAL PDZ FP-1)
Cc1[nH][nH]c(=O)c1C(c1ccc(-c2cccc(C(=O)O)c2)o1)c1c(C)[nH][nH]c1=O	none
Cn1c(=O)c([N+](=O)[O-])c(NCC2CCCO2)c2ccccc21 (stereo not drawn)	CAL PDZ FP-1 73 (no result: miR122 inh)
O=C(N[C@@H]1CC[C@H](CC(=O)N2CCOCC2)O[C@H]1CO)c1cccc(F)c1	none (no result: miR122 inh, SR-BI HDL uptake, CAL PDZ FP-1, SR-BI uptake up, CAL PDZ FP-2)
C[C@H](CO)N1C[C@H](C)[C@H](CN(C)S(=O)(=O)c2ccccc2)OCCCC[C@H](C)Oc2ccc(NC(=O)NC3CCCCC3)cc2C1=O	none (no result: SR-BI HDL uptake, CAL PDZ FP-1, SR-BI uptake up, CAL PDZ FP-2)
COCC(=O)Nc1ccc2c(c1)OC[C@@H](C)N(Cc1cncnc1)C[C@@H](C)[C@@H](OC)CN(C)C2=O	none (no result: SR-BI HDL uptake, ARNT-TACC3 inh, CAL PDZ FP-1, SR-BI uptake up, CAL PDZ FP-2)
COC(=O)CNc1cccc(C(F)(F)F)c1	CAL PDZ FP-1 75
